The sample as a whole holds a higher share of hits than the screen did.
Glyco luc inh: N-linked glycosylation inhibition; D54 ERlucT glycosylation luciferase reporter, 24 h; percent of 100 nM tunicamycin response; reporter increase, % at 12.5 µM; 360,000 compounds, 0.23% hits;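 active = mean luciferase reporter signal, scaled so untreated is 0 and the glycosylation-blocking control 100, at or above a set limit in every replicate; inconclusive = mean reaches the limit but not every replicate does; inactive = mean below the limit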;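 also: luciferase carries N-glycosylation sites so blocking glycosylation raises the light; 0% = median of neutral control wells and 100% = median of 100 nM tunicamycin wells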
ALR inh: human ALR oxidase inhibition via reduced H2O2; 290,000 compounds, 3.8% hits; P55789; inhibition, % (concentration not given with the values); purified ALR, DTT oxidation, H2O2 HRP-luminol luminescence;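 active = mean replicate inhibition above about 79%, with every replicate also reaching it, limit read from the data; inconclusive = only one of the two criteria met; inactive = mean below limit and not every replicate reaching it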
Target sequence (P55789 whole entry, looked up): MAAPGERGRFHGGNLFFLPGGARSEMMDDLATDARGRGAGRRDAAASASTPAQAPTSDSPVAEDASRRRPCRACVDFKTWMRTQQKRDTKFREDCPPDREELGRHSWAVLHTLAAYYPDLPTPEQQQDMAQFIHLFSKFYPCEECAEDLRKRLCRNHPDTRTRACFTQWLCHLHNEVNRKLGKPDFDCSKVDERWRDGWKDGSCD
T cell HTS: modulates CD8 T cell binding to vesicles. response (vesicle binding), % at 7 µM. AID 2052. 330,000 compounds, 0.068% hits. 2C CD8+ T cell-vesicle binding, flow cytometry; hits give low values;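 active = response, share of CD8 T cells binding vesicles, and their 90th percentile fluorescence all below set limits, cut at about 80% in these data, passing the limit was not always enough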;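 also: values below 100% mean blocked vesicle binding to the CD8+ T cells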
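Assay system – 2C mouse CD8+ T cells · Also added – QL9-loaded Drosophila micro-vesicles · Timing – Cell–vesicle co-incubation 1.5 h at 37 °C, staining 20 min on ice · Signal – flow cytometry of vesicle-bound cells · Measure – percent CD8+ FL2 mean versus row control · Controls – Peptide-free naked vesicles (low) and QL9 vesicles with 0.7% DMSO vehicle (high)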
Numbers without * were called inactive; i = inactive; u = inconclusive; x = not tested or not shown.

SMILES	Glyco luc inh	ALR inh	T cell HTS
O=C(O)c1ccc(S(=O)(=O)N(Cc2cccs2)CC2CCCO2)cc1 (stereo not drawn)	2.3	-6.6	164.4
O=C(CCSCCC(=O)NCc1ccco1)NCc1ccco1	x	4.6	217.2
CCc1cccc(C)c1NC(=O)COC(=O)CCn1c(C)csc1=O	2.1	x	x
CC(C)(C)Cc1c(-c2ccccc2)nc2ccc(Cl)cn12	-4.1	x	x
CC1(C)Oc2cc3oc(-c4cc(O)cc(O)c4)cc3cc2CC1O (stereo not drawn)	-18.2	99.2*	148.8
CCOC(=O)C(CN1CCCC1)c1ccccc1 (stereo not drawn)	4.6	0.1	213.2
Cc1ccc(/C(O)=C/c2nc3ccccc3oc2=O)cc1	-0.9	-1.2	417.4
CN(C)CCNC(=O)c1ccc(-c2cnn(C)c2)c2ccoc12	0.4	x	x
CSc1ccc(/C=C/C(=O)c2ccc(NC(=O)C(C)C)cc2)cc1	3.8	5.0	115.2
Cc1ccc(CN2CCSc3ccc(C(=O)NCCCN4CCN(C)CC4)cc32)cc1	-1.5	98.5*	465.4
O=C(Nc1ccccc1O)c1ccc(NS(=O)(=O)c2cccc3cccnc23)cc1	83.4*	44.3	175.3
COc1ccc(CSCC(=O)Nc2ccccc2)cc1[N+](=O)[O-]	1.5	98.6*	11.9
Oc1ccccc1CNc1nc2ccccc2n1CCN1CCCCC1	-1.9	95.6*	57.1
Cc1ccc(CNS(=O)(=O)c2cccc3nsnc23)cc1	0.9	-3.7	595.9
Cc1cc(N=Nc2ccccc2)c(NCC(O)C(O)C(O)CO)cc1C (stereo not drawn)	1.7	97.8*	297.3
Cc1ccc(C(=O)CSc2nnc(-c3cccs3)n2C)o1	0.9	49.4	351.8
CCCCNC(=O)c1ccccc1C(=O)NC1(C(=O)NCCCC)CCCC1	0.3	x	x
Cc1nc2cc(Cc3ccccc3)ccc2o1	-0.4	x	x
COc1ccc(C(=O)NC(=S)NNC(=O)c2ccc(O)cc2)cc1[N+](=O)[O-]	1.0	97.0*	550.6
O=[N+]([O-])c1ncccc1OCc1ccc(Br)cc1F	-0.2	-9.3	206.5
CCN(CC)C(=O)CSc1nnc(CSc2ncccn2)n1C	1.5	-6.7	181.7
O=C(COC(=O)CNC(=O)c1ccc(Cl)cc1Cl)NNC(=O)c1ccccc1F	0.8	-4.7	542.7
Cc1c(-n2c(SCC(=O)O)nnc2-c2ccccc2Br)c(=O)n(-c2ccccc2)n1C	-0.3	x	286.4
CCc1ccc(NC(=O)[C@H](C)NC(=O)C2CCN(C(=O)[C@@H](NC(=O)OC(C)(C)C)C(C)C)CC2)cc1	0.5	17.5	529.1
O=c1nc(N/N=C/c2c[nH]c3ccccc23)cn[nH]1	-5.2	1.3	247.2
SMILES	Glyco luc inh	ALR inh	T cell HTS
O=C(NCc1ccc2c(c1)OCO2)c1cc(-c2ccccc2)c(N2CCOCC2)s1	-2.2	8.6	205.2
CCN(c1ccccc1)S(=O)(=O)c1ccc(C(=O)Nc2ncccc2O)cc1	4.1	1.6	201.1
COC(=O)Cc1[nH]n(-c2nc3ccccc3s2)c(=O)c1C(C)=Nc1ccc(Cl)cc1	-1.7	59.7	312.9
Cc1ccc(C(=O)NNC(=S)Nc2cccc(Cl)c2Cl)cc1[N+](=O)[O-]	0.5	97.5*	205.7
O=C1NCCN/C1=C\C(=O)c1ccc(Br)cc1	-6.1	-15.0	615.7
CCCC(c1nnnn1CCOC)N(Cc1cc2cc(C)c(C)cc2[nH]c1=O)CC1CCCO1 (stereo not drawn)	1.3	99.3*	256.2
O=P(c1ccccc1)(c1ccccc1)C(O)c1cccs1 (stereo not drawn)	0.0	x	x
Cc1cccc(CN(C)C[C@@H]2OCc3cnnn3CCCC(=O)N([C@@H](C)CO)C[C@H]2C)c1	2.6	x	x
CCCCC(CCC(=O)O)(C(=O)OCC)c1csc(Nc2ccc(OCC)cc2)n1 (stereo not drawn)	-0.5	71.5	240.3
COc1cccc(Nc2c(F)c(F)c(F)c(F)c2C(=O)O)c1	1.0	99.5*	598.2
COc1ccc(/C=C/C(=O)NC(=S)NNC(=O)c2ccco2)cc1OC	-0.6	84.9*	606.8
CSc1nc2nc(Cl)c(Cl)nc2[nH]1	1.6	x	x
COc1ccccc1OCC(=O)NNc1c2ccccc2nc2ccccc12	0.7	98.8*	608.1
Cc1cccc(N2CCN(C(=O)c3ccc(NS(=O)(=O)c4ccc5[nH]c(=O)[nH]c5c4)cc3)CC2)c1C	1.9	-0.9	214.3
CCCOc1ccc(CNC(=O)C2CCN(C(=O)N3CCOc4ccccc43)CC2)cc1	0.7	-28.9	576.2
O=C(NCc1ccco1)c1ccccc1F	1.5	58.3	355.7
COc1ccc(N2CCN(C(=O)CCNS(=O)(=O)c3cccs3)CC2)cc1	-1.1	94.1*	70.3
O=C1CC(c2ccccc2)CC(O)=C1C=Nc1ccc(Cl)cc1 (stereo not drawn)	3.9	0.9	172.1
CCCCOc1ccc(C(=O)NCC(=O)N(C)CC(=O)Nc2ccc(N3CCOCC3)cc2)cc1	-1.5	40.8	223.8
Cc1ccccc1Nc1c(N)c(=O)oc2ccccc12	1.8	98.8*	775.8
CN(CC(=O)NCc1ccccc1Cl)S(=O)(=O)c1ccc2c(c1)n(C)c(=O)c(=O)n2C	2.3	-1.9	554.7
O=C(Nc1ccccc1)c1cccc2c(-c3cccnc3)coc12	8.4	x	x
COc1cccc(/C=N/NC(=O)c2cccc(N3CCCC3=O)c2)c1	-3.2	-3.3	306.4
Cc1ccc(C(C)NC(=S)NCc2ccc(F)cc2)c(C)c1 (stereo not drawn)	-4.3	-3.3	234.9
C=CCn1c(-c2ccc(OC)cc2)nc2ccccc21	-1.4	7.0	509.4
SMILES	Glyco luc inh	ALR inh	T cell HTS
O=C1CCCN1CCCNc1ncnc2c1[nH]c1ccc(Cl)cc12	2.1	97.9*	265.2
O=C(N/N=C/c1ccccc1)c1ccc2c(c1)OCO2	-10.3	-2.0	172.3
CN(/N=C/c1ccc2c(c1)OCO2)c1ccccc1	-1.1	85.1*	248.3
CCn1nc(CC(C)C)cc1C(=O)N1CCCC(Nc2ccc(F)cc2)C1 (stereo not drawn)	0.1	60.2	i
CC(=O)N1CCN=C1SCc1ccc(F)cc1	-1.1	99.1*	i
CCOC(=O)CSC1=C(C#N)C(=O)NC(c2ccc(OC)c(OC)c2)S1 (stereo not drawn)	-1.2	98.7*	197.3
CCN(CCCNC(=O)c1[nH]c(C)c(C(C)=O)c1C)c1ccccc1	2.8	89.2*	134.4
Cc1ccc(CSCCNC(=O)CSCc2ccc([N+](=O)[O-])cc2)cc1	-2.5	-9.1	261.8
Cc1ccc(NC(=S)NNC(=O)c2cccc([N+](=O)[O-])c2)cc1Cl	1.3	87.8*	311.7
COc1ccc(C2=CCN3CCCCC3C2)c(-c2ccc(OC)c(OC)c2)c1 (stereo not drawn)	-6.6	0.8	218.5
CC1=C(C(=O)N2CCCC(N3CCN(c4ccccc4F)CC3)C2)OCCO1 (stereo not drawn)	0.6	-0.4	217.0
Cc1ccc(NC(=O)CN2C(=O)C(=O)N(C3CCCC3)C2=O)c(Cl)c1	-1.1	x	i
Cc1c(N=C/C=C2\N(C)c3ccccc3C2(C)C)c(=O)n(-c2ccccc2)n1C	-0.7	93.3*	305.3
O=C(COc1cccc(Cl)c1)Nc1ccc(N2CCOCC2)cc1	2.0	10.2	259.6
Cc1ccc(/C=N/n2c(-c3ccccc3)n[nH]c2=S)cc1	-0.3	-6.4	146.1

Source: PubChem BioAssay
